# CHO parental Ca: signal in parental CHO cells, OX1R antagonist counter-screen. parental CHO-K1, ATP-induced calcium, Fluo-8 fluorescence. inhibition, % at 5.6 µM. 0.63% of 330,000 active. AID 463079;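 active = inhibition above that plate's mean sample inhibition plus 3 SD, cut at about 26% in these data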;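 note: 0% = ATP-challenged DMSO wells and 100% = DMSO wells without ATP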
#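 Material – parental CHO cells · Reagent – ATP stimulus · Compound – single nominal dose of 5.6 µM per compound · Detection – Fluo-8 fluorescence · Read-out basis – percent inhibition of calcium signal · Controls – ATP-challenged DMSO wells low, unchallenged DMSO wells high · Repeats – no replicates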
# EP2 mod: modulators of human EP2 prostaglandin E2 receptor; 0.83% of 260,000 active; EP2-expressing cells, cAMP HTRF FRET, PGE2 co-stimulation; AID 940; induction, % at 25 µM; P43116;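 active = compounds whose cAMP rise, as percent of the full-agonist control response, exceeds 60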;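 note: rat C6 glioma line stably carrying human EP2 under a CMV promoter; the protocol text gives 20 µM as final concentration; 100% = response of wells given 1 µM PGE2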
# OX1R antag-1: OX1R (human) antagonism. OX1R-expressing cells, FRET antagonist read-out. 1.8% of 330,000 active. inhibition, % at 6.6 µM; in the data active = inhibition mostly above about 38%, no sharp cut-off; inactive = mostly below about 40%;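 note: 0% = agonist challenge alone and 100% = reference antagonist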
# OX1R antag-2: antagonists of human orexin 1 receptor. O43613. CHO/OX1R cells, Fluo-8 calcium fluorescence, orexin A. inhibition, % at 5 µM. 0.43% of 330,000 active;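 active = inhibition above its plate's threshold, mean inhibition of all tested compounds on the plate plus 3 SD, cut at about 37% in these data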;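 note: 0% = orexin A challenge wells and 100% = SB-334867-A antagonist wells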
# GPR7 antagonist: blocks human GPR7 receptor signaling. P48145. GPR7-expressing cells, fluorescence antagonist assay. inhibition, % at 4.4 µM. 1.1% of 290,000 active. AID 1861; in the data active = inhibition above about 16%, passing the limit was not always enough;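 note: cells stimulated with the agonist NPW; 0% = agonist with vehicle and 100% = vehicle without agonist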
# Target sequence (P48145 whole entry, looked up): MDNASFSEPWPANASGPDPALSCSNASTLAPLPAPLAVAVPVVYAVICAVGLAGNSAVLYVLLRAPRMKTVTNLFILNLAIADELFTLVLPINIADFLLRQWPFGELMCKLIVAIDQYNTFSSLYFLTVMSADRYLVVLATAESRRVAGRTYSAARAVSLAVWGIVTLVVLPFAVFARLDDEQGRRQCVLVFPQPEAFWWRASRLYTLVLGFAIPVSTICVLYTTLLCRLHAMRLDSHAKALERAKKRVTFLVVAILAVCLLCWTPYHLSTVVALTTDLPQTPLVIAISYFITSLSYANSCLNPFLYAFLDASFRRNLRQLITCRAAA
# EP2 antag: EP2 receptor (human) inhibition; 0.52% of 260,000 active; inhibition, % at 25 µM; AID 1422; C6 glioma cells expressing human EP2, cAMP TR-FRET; cells stimulated with saturating PGE2;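 active = percent inhibition above 40 after rounding to a whole number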;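 note: rat C6 glioma host cells with rolipram phosphodiesterase inhibitor present; the protocol text gives 20 µM as final concentration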
# * = called active by the depositor; x = not tested or not shown. The list is not random: actives were taken first. Their share in the collection is about 3.7%.
SMILES,CHO parental Ca,EP2 mod,OX1R antag-1,OX1R antag-2,GPR7 antagonist,EP2 antag
O=C(Nc1c(Cl)ccc2nsnc12)c1ccc([N+](=O)[O-])o1,-5.7,x,57.1*,1.7,5.1,x
CC1CCN(CCc2nc3cc(NC(=O)C(C)C)ccc3n2C)CC1,0.9,x,-2.9,-1.6,-11.6,x
O=C(NCc1ccccc1)c1ccc(-c2ccccc2F)o1,4.2,-26.5,58.6*,-12.1,-8.8,-0.2
O=C(CSc1nnnn1-c1ccc2c(c1)OCCO2)Nc1ccc2c(c1)OCCO2,x,-77.0,x,x,x,14.6
O=C(NCc1ccco1)c1ccc2c(c1)N(Cc1ccccc1)CCS2,-9.2,16.0,33.4,-10.4,-8.0,4.8
Cc1nc2ccc(C(=O)Nc3ccc(N(C)C)cc3)cc2s1,-14.9,x,60.8*,3.5,x,x
Cc1nnsc1C(=O)N1CCCC(Nc2ccc(C(C)C)cc2)C1 (centres undefined),-15.7,x,2.0,-13.0,-3.1,x
CCOC(=O)CC(C)(C)/C(C)=N/Nc1ccc([N+](=O)[O-])cc1[N+](=O)[O-],18.8,-10.9,54.4*,-2.7,-7.9,13.4
COc1ccc(NC2=C(NCCO)C(=O)c3ccccc3C2=O)cc1,-3.3,-7.9,22.7,0.6,2.2,14.5
Cc1ccccc1NS(=O)(=O)c1ccc(C(=O)NNC(=O)c2ccccc2O)cc1,-27.6,x,9.7,-4.2,x,x
Cc1cc(C)c(NC(=O)c2ccccc2CCc2ccccc2)c(C)c1,6.8,27.0,41.2*,30.8,-6.3,6.2
O=C(O)C1=CC[C@@H](c2ccc(Cl)cc2)N(S(=O)(=O)c2ccc(Cl)cc2)[C@H]1c1cccc(Cl)c1,78.4*,x,85.0*,36.8,x,x
O=C(Nc1cc(Cl)ccc1N1CCOCC1)c1cc2ccccc2o1,-18.4,81.5*,21.8,-20.8,-7.2,9.7
CCN(CC)C(=O)Cn1cc(C(=O)C(=O)NCCCN2CCCCC2)c2ccccc21,-11.5,x,12.7,-22.4,-3.2,x
COc1cc(Br)c(CCNC(=O)c2ccco2)cc1OC,-8.9,-20.1,22.5,-18.1,12.0,0.7
O=c1c2ccccc2nc2c3ccccc3c(Cl)nn12,x,9.9,x,x,-4.7,4.3
COc1ccc(N=Nc2ccc(O)c3ncccc23)cc1,50.5*,-3.5,21.5,33.2,-7.1,4.7
CN(C)c1ncnc2c1ncn2CCn1cnc2c(N(C)C)ncnc21,x,28.7,x,x,x,45.5*
CC(O)CNc1nc2sc3c(c2c(=O)n1CCc1ccccc1)CCCCC3 (centres undefined),-9.8,3.7,7.5,-22.4,-8.4,6.3
CCN(CC)S(=O)(=O)c1cc(OC)c(Cl)cc1Cl,-13.6,1.1,5.3,-8.6,17.2,7.8
O=C(NCCCN1CCN(CCCNC(=O)c2cc([N+](=O)[O-])ccc2Cl)CC1)c1cc([N+](=O)[O-])ccc1Cl,1.4,8.0,71.9*,3.2,-18.4,5.1
CCc1ccc2[nH]c(=O)c(CN(Cc3cccs3)C(c3nnnn3C3CCCC3)C(C)C)cc2c1 (centres undefined),x,62.8*,x,x,x,10.3
O=C(NCCO)/C(=C\c1ccc([N+](=O)[O-])o1)NC(=O)c1ccccc1,-14.3,-11.6,64.8*,-14.9,-9.0,16.5
O=C1c2ccccc2C(=O)N1CC(O)Cn1nnc2ccccc21 (centres undefined),3.1,16.6,7.8,-13.1,-6.5,4.9
Cc1ccccc1CSc1nnc(-c2ccco2)n1Cc1ccco1,-26.7,41.7,68.1*,4.8,16.9*,7.6
O=C(CSc1cn(CCNC(=O)c2cccs2)c2ccccc12)NCc1ccccc1,-14.8,3.4,41.2*,-4.8,5.8,9.1
CCCCOC(=O)c1[nH]c2c(c1C)C(=O)CC(c1cc(OC)c(OC)c(OC)c1)C2 (centres undefined),61.7*,-15.6,35.9,7.8,19.8,9.2
COC(=O)CNC(=O)CSc1nc2sc(-c3ccccc3)cc2c(=O)n1-c1ccccc1,-10.0,x,18.8,-6.7,x,x
O=C(Nc1ccc(-n2cnnn2)cc1)C(c1ccccc1)c1ccccc1,-7.8,12.7,15.4,-11.5,-8.0,2.0
O=C(Cc1csc(NC(=O)Nc2ccc(Cl)cc2)n1)NCc1ccccn1,-10.0,x,5.8,-17.4,x,x
